TbMetRS inhib – blocks T. brucei methionyl-tRNA synthetase activity | AID 624268 | purified T. brucei MetRS, ATP depletion, Kinase-Glo luminescence | inhibition, % at 11.9 µM | 0.4% of 360,000 active;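 active = inhibition above a per-plate cutoff of the control wells' mean inhibition plus 3 SD, cut at about 5.5% in these data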;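 also: 0% = DMSO wells median and 100% = median of wells with control inhibitor compound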
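Dosing: 11.9 µM single point; system: parasite MetRS enzyme; technique: luminescence of leftover ATP; times: 15 min enzyme-compound preincubation, 2 h reaction, 10 min detection, 25 °C; replicates: each compound tested once; read-out basis: percent inhibition relative to median high and low control wells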
ADAM10 inh – ADAM10 inhibition, QFRET primary screen | O14672 | recombinant ADAM10, EDANS/DABCYL FRET peptide cleavage, 3 h | inhibition, % at 7 µM | 0.62% of 370,000 active | AID 720582;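 active = inhibition above a per-campaign cutoff equal to the mean of compounds falling between control-based bounds plus 3 SD, cut at about 20% in these data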;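 also: 0% = DMSO wells while the 100% control is not disclosed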
Target sequence (O14672 214-748 limits assumed): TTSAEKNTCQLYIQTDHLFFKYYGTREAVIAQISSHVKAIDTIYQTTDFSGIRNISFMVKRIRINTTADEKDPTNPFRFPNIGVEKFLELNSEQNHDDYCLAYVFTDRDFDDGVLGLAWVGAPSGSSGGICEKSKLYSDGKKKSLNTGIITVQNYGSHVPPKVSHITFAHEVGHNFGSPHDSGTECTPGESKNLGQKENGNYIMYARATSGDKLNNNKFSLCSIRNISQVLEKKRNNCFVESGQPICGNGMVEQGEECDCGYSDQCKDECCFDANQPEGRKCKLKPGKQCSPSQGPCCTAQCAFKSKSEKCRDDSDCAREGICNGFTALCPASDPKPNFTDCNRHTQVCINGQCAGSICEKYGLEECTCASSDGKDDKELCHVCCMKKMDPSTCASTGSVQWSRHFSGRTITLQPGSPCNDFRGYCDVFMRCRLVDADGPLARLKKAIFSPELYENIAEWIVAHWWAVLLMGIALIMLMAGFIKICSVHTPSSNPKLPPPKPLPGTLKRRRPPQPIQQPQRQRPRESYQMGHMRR
PLC-beta3 inh – PLC-beta3 (human) inhibition, primary screen; Q01970; Purified PLC-beta3, fluorogenic substrate, fluorescence; inhibition, % at 12.2 µM; 0.18% of 370,000 active; in the data active = inhibition above about 11%;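 also: 0% = median of compound wells on plate and 100% = full blocker control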
PLCg1 inh – PLC-gamma1 (human) inhibition, primary screen. P19174. purified PLC-gamma1, fluorogenic substrate, fluorescence. inhibition, % at 12.2 µM. 0.84% of 370,000 active. AID 720700; in the data active = inhibition above about 9.5%
ADAM17 inh – inhibitors of human ADAM17; recombinant ADAM17, EDANS/DABCYL FRET peptide cleavage; inhibition, % at 6.95 µM; P78536; 0.83% of 370,000 active; AID 720648;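 active = inhibition above the mean of compounds lying between control limits plus 3 SD, set per campaign, cut at about 8.5% in these data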;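 also: 0% = DMSO-only wells as the low control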
ADAM10 confirm – confirmation of inhibitors of human ADAM10 | shares compounds with ADAM10 inh | ADAM10 QFRET peptide cleavage, EDANS fluorescence | inhibition, % at 6.95 µM | 1% of 2,100 active;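 active = inhibition above about 20% chosen separately for each screening run, limit read from the data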;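 also: 0% = DMSO wells and 100% = marimastat wells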
ADAM17 ctr – ADAM17 inhibition, counter-screen for ADAM10 exosite hits | shares compounds with ADAM10 inh | ADAM17 QFRET peptide cleavage, EDANS fluorescence | inhibition, % at 6.95 µM | 0.5% of 2,100 active | AID 743214;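 active = mean triplicate inhibition above the solvent-only control wells' mean plus 3 SD, cut at about 12% in these data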;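 also: 0% = DMSO wells and 100% = marimastat wells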
ADAM10 ctr – counter-screen for ADAM17 exosite inhibitors: inhibitors of human ADAM10; 47% of 2,900 active; shares compounds with ADAM17 inh; inhibition, % at 6.95 µM; recombinant ADAM10, EDANS/DABCYL FRET peptide cleavage, 3 h;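 active = mean inhibition over the triplicate runs exceeds the activity threshold set in the earlier primary screen, cut at about 20% in these data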;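 also: 0% = DMSO wells and 100% = marimastat wells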
ADAM17 confirm – human ADAM17 inhibition, confirmation | shares compounds with ADAM17 inh | recombinant ADAM17, EDANS/DABCYL QFRET peptide cleavage | inhibition, % at 6.95 µM | 65% of 2,900 active | AID 743257;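 active = mean inhibition across replicates above the hit cutoff set in the primary screen, cut at about 8.5% in these data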;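 also: 0% = DMSO wells and 100% = marimastat wells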
Numbers without * were called inactive; i = inactive; . = not tested or not shown. A selection: hits, their analogues and other compounds. The true share with any hit is near 2.3%.

SMILES	TbMetRS inhib	ADAM10 inh	PLC-beta3 inh	PLCg1 inh	ADAM17 inh	ADAM10 confirm	ADAM17 ctr	ADAM10 ctr	ADAM17 confirm
NC(=O)[C@H]1CC2(CC(c3cccc(NC(=O)CC(c4ccccc4)c4ccccc4)c3)=NO2)CN1C(=O)c1ccccc1C(=O)c1ccccc1 (some centres not stated)	0	20*	3	0	9	8	3	.	.
Cc1cc(NC(=O)CS(=O)(=O)c2cn(Cc3cccc(Br)c3)c3ccccc23)no1	0	24*	-8	4	10*	3	1	8	8.7*
Cc1ccccc1Nc1nc(Nc2ccccc2C)nc(SC2=NCCS2)n1	-1	20*	4	8	7	6	2	.	.
O=S(=O)(c1ccc(NC(=S)N/N=C/c2ccc(O)c(O)c2)cc1)N1CCOCC1	1	-4	-23	-12	-3	.	.	.	.
OC(CNCC(c1ccc(Cl)cc1Cl)c1c[nH]c2ccccc12)c1ccccc1 (configuration not stated)	0	26*	1	9	12*	13	4	37*	17*
Cc1cccc(C)c1OCC(=O)N(Cc1ccc(Cl)cc1)C1CCS(=O)(=O)C1 (configuration not stated)	0	20*	-4	3	9.2*	-2	0	-3	2
O=C(Nc1cccc(F)c1)c1cc(S(=O)(=O)NCCC2=CCCCC2)ccc1F	0	24*	-8	2	9.1*	8	2	22*	14*
CCc1nc2c(OCc3cc(Cl)cc(Cl)c3)cccn2c1N(C)C(=O)c1ccc(OC)cc1	0	16	0	-3	3	.	.	.	.
COc1cc(OC)cc(C2=Cc3ccccc3C(CC(=O)c3ccco3)N2c2ccc(-c3cncnc3)cc2)c1 (configuration not stated)	0	-15	-64	-40	1	.	.	.	.
CN(CC(=O)Nc1ccc(Cl)cc1F)C1=NS(=O)(=O)c2ccccc21	0	-7	-1	1	-3	.	.	.	.
Cc1onc(C(=O)N2CCN(C(c3ccccc3)c3ccccc3)CC2)c1Br	.	14	3	2	4	.	.	.	.
C[C@H]1CN([C@@H](C)CO)C(=O)Cc2cc(NC(=O)CCC(F)(F)F)ccc2O[C@H]1CN(C)Cc1ccc(C(F)(F)F)cc1	0	25*	6	4	11*	2	2	27*	16*
COC(=O)[C@]12C[C@H](CC(=O)NCC3CCCCC3)C(=O)N(Cc3ccc4c(c3)OCO4)C1=C[C@H](C(C)C)O[C@@H]2C1CC1	.	2	6	1	0	.	.	.	.
Oc1ccccc1N=Nc1nc(-c2ccccc2)c(-c2ccccc2)[nH]1	0	26*	2	7	9.9*	5	2	28*	12*
Cc1ccc(C(=O)NC(NC(=O)c2ccc(C)cc2)C(Cl)Cl)cc1	0	6	0	6	-1	.	.	.	.
O=C(O)c1ccc(CS(=O)(=O)c2ccc(Br)cc2)cc1	0	-6	-4	0	-4	.	.	.	.
Cc1c(O)ccc(C(=O)COc2ccccc2F)c1O	-1	22*	4	8	12*	1	0	27*	12*
COc1ccc(S(=O)(=O)Nc2ccc(Nc3ccccc3)cc2)cc1	0	21*	-4	7	12*	7	1	13	11*
O=C(Nc1ccc(Cl)cc1)c1cc2c(cc1O)[nH]c1ccccc12	-1	-62	i	-485	-25	.	.	.	.
Cc1ccc(NC(=S)NNC(=O)C2CC2c2ccc(C)cc2)cc1 (configuration not stated)	4	6	-2	-1	2	.	.	.	.
C=CCNC(=S)NNC(=O)c1csc(CC)c1	0	-4	6	3	3	.	.	.	.
CSCC[C@H](NC(=O)OC(C)(C)C)c1nnc(SCc2cccc(F)c2)o1	-2	20*	4	3	1	1	0	.	.
O=[N+]([O-])c1cc(Cl)cc(/C=N/NC(=S)Nc2ccc(S(=O)(=O)N3CCOCC3)cc2)c1O	1	35*	-32	-20	17*	8	1	29*	18*
CC1(C(=O)NCc2ccc(C(F)(F)F)cc2)CCN1Cc1cc2ccccc2o1 (configuration not stated)	0	24*	1	5	11*	2	0	15	7
O=C(NCn1cnccc1=O)c1ccccc1	-1	2	0	1	-2	.	.	.	.
SMILES	TbMetRS inhib	ADAM10 inh	PLC-beta3 inh	PLCg1 inh	ADAM17 inh	ADAM10 confirm	ADAM17 ctr	ADAM10 ctr	ADAM17 confirm
Cc1ccc(NC(=O)C2CCN(S(=O)(=O)c3ccc4c(c3)NC(=O)C(C)S4)CC2)cc1Cl (configuration not stated)	0	24*	-4	2	9.4*	6	3	47*	24*
COc1ccccc1CNC(=O)NNC(=O)CCn1nc(C)c([N+](=O)[O-])c1C	.	1	3	1	-1	.	.	.	.
COc1ccc(S(=O)(=O)N2CCC(c3cc(-c4cccc5ccccc45)n[nH]3)CC2)cc1	0	25*	0	1	11*	18	5	6	9.1*
COc1ccccc1CNC(=O)N(CCc1c(C)[nH]c2ccccc12)Cc1cccs1	.	-3	-5	0	5	.	.	.	.
Cc1ccc(-n2nnnc2SCC(=O)c2cc(C)n(-c3cc(C)on3)c2C)c(C)c1	0	24*	-7	-2	15*	3	2	19	11*
O=C(COC(=O)/C=C/c1ccc(F)cc1)Nc1ccccc1-c1ccccc1	0	-6	-2	2	-1	.	.	.	.

Compound activity: PubChem BioAssay, The Scripps Research Institute Molecular Screening Center
